# Assay outcomes as filed in PubChem.
# A selection: hits, their analogues and other compounds. The true share with any hit is near 2.1%.
# HCV NS3 hel inh = inhibitors of HCV NS3 helicase, primary screen, biochemical, Cy5 molecular beacon fluorescence. Hepatitis C virus NS3 helicase. NS3 helicase DNA unwinding. inhibition, % at 10.9 µM. hit rate 0.56% among 290,000;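 active means inhibition above the mean of all tested compounds plus 3 SD, set per campaign, cut at about 35% in these data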;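 further: 0% = DMSO wells and 100% = thioflavine S control wells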
#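 Material: hepatitis C virus NS3 helicase domain fragment enzyme; measured by: Cy5 fluorescence, 0 and 60 min reads; control set: DMSO and thioflavine S; incubation: 60 min unwinding reaction at 25 °C after ATP addition; read-out basis: % inhibition from 60/0 min fluorescence ratio, DMSO 0%, thioflavine S 100%; repeats: singlicate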
# ZTA DNA inh = ZTA (EBV) inhibition in EBNA-1 counter-screen; hit rate 0.15% among 320,000; P03206; ZTA-DNA binding, fluorescence polarization; inhibition, % at 11 µM; in the data active means inhibition above about 33%
# MLLE-PAM2 inh = inhibitors of PABP1 MLLE–PAM2 peptide binding, primary screen, biochemical, fluorescence polarization, FITC-PAM2, GST-MLLE | Polyadenylate-binding protein 1 (Homo sapiens), P11940 | inhibition, % at 20 µM | hit rate 0.36% among 360,000; in the data active means inhibition above about 35%, passing the limit was not always enough;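 further: plate controls were DMSO wells with GST-MLLE for no effect and wells lacking GST-MLLE protein for full effect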
# EBNA-1 inhibitor = EBNA-1 DNA-binding inhibitors, primary screen, biochemical, fluorescence polarization; inhibition, % at 14.8 µM; hit rate 0.34% among 300,000; in the data active means inhibition above about 28%
# PABP polyA inh = PABP poly(A) RNA binding inhibitors, primary screen, biochemical, fluorescence polarization, uHTS | Polyadenylate-binding protein 1 (Homo sapiens), P11940 | hit rate 1% among 290,000 | inhibition, % at 35 µM | AID 2014, 2009;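 further: calls also rest on retests at 20 µM and on dose response follow-up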
# eIF4H inh = human eIF4H binding inhibitors, primary screen, translation initiation inhibitor project, biochemical, uHTS, fluorescence polarization | Eukaryotic translation initiation factor 4H (Homo sapiens), Q15056 | eIF4H fluorescence polarization binding assay | inhibition, % at 35 µM | hit rate 0.94% among 290,000 | AID 2012, 2009;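 further: calls also rest on retests at 20 µM and on dose response follow-up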
# ZTA inh confirm = EBV Zta binding to ZRE DNA, inhibitors, confirmation, biochemical, fluorescence polarization, triplicate. shares compounds with ZTA DNA inh. inhibition, % at 11.1 µM. AID 2361, 2010. hit rate 30% among 320;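 active means mean inhibition across triplicate runs above the hit threshold derived for the original primary screen, cut at about 33% in these data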;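 further: 0% = Zta with DMSO and 100% = wells lacking Zta protein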
# EBNA-1 counter = EBNA-1 DNA-binding inhibition, counter-screen for ZTA inhibitor project, biochemical, fluorescence polarization; 320 tested, under 10 active; inhibition, % at 14.8 µM; shares compounds with ZTA DNA inh
# Starred values were filed as active, the others as inactive; · = not tested or not shown. Unless noted, how the calls were made is not given here.
SMILES,HCV NS3 hel inh,ZTA DNA inh,MLLE-PAM2 inh,EBNA-1 inhibitor,PABP polyA inh,eIF4H inh,ZTA inh confirm,EBNA-1 counter
CNC(=S)SCCOc1ccc(C)cc1,-7,4,9,-1,13,-4,·,·
CCN(CC)CCn1c(SCC(=O)Nc2ccc(F)cc2)nc2c(sc3ccccc32)c1=O,-86,38*,·,6,-1,-7,24,-6
CCCCC1(C)NC(=O)N(CC(=O)Nc2ccc(S(=O)(=O)N3CCOCC3)cc2)C1=O (configuration not stated),1,47*,-18,16,-13,-5,-1,-5
CCOC(=O)C1(Cc2ccc(OC)cc2)CCN(C(=O)Cc2cccnc2)CC1,-14,17,6,-2,-6,-12,·,·
NC(=O)C1CCN(C(=O)CSc2nc(O)cc(=O)[nH]2)CC1,-2,8,11,-1,0,-1,·,·
O=C1c2ccccc2C(=O)c2c(Nc3ccc(CCO)cc3)ccc(O)c21,0,-17,3,-10,16,13,·,·
CC(C)N1CCc2c(sc(NC(=O)c3ccc(S(=O)(=O)N4CCCCC4C)cc3)c2C(N)=O)C1 (configuration not stated),-33,-2,-35,7,-19,3,·,·
C#CCOCCOCCOCCNc1nc(N2CCN(C(=O)CCCCCCCCCCNC(=O)[C@H](CCCCN)n3cc(CCCC(=O)O)nn3)CC2)nc(N2CCN(C(=O)CCCCCCCCCCNC(=O)[C@H](CCCN=C(N)N)n3cc(C[C@@H](C)CC)nn3)CC2)n1,·,48*,7,9,·,·,-2,-11
C[C@@H]1CCCCCCCCC(=O)OCCN1C(=O)OC(C)(C)C,·,10,14,·,·,·,·,·
CCOC(=O)c1ccc(NC(=O)CCc2nc(-c3ccc(C)cc3)no2)cc1,-16,35*,11,8,-14,-6,-4,-7
CCCCn1c(NC(=O)c2ccc(F)cc2)c(C#N)c2nc3ccccc3nc21,·,10,·,-19,·,·,·,·
O=C(O)c1ccc(Br)cn1,-3,-12,5,-2,22,27,·,·
O=S(=O)(NCCSc1ccc(Cl)cc1)c1ccc2c(c1)OCCO2,-12,33*,-2,3,0,4,8,-1
O=C(COC(=O)c1ccc([N+](=O)[O-])o1)Nc1nc2ccccc2s1,3,16,-1,2,20,7,·,·
Cc1ccc2[nH]c(=O)c(CN(Cc3ccc4c(c3)OCO4)Cc3nnnn3Cc3ccco3)cc2c1,28,-5,0,-5,9,-10,·,·
CCN(CC)CCOC(=O)c1ccc(N/C=C(/C#N)c2nc(-c3ccc(OC)cc3)cs2)cc1,-30,47*,-80,8,-58,-36,22,-8
CCCNC(=O)C(Cc1ccccc1C)NC(=O)c1ccc(C#N)cc1 (configuration not stated),·,12,5,·,·,·,·,·
CCCCCCCCCC[N+](C)(C)CC/C=C1/c2ccccc2Sc2ccc(Cl)cc21,-18,34*,8,8,14,25,6,-6
Cc1cc(NC2CCCCC2)nc(N2CCOCC2)n1,0,-8,-5,-5,1,1,·,·
CCn1c(=S)sc2c(=O)n(-c3ccccc3)c(=S)[nH]c21,14,-4,5,5,0,-16,·,·
C/C(=N\NC(=S)NCCc1ccccc1)c1ccc(C#N)cc1,-1,38*,14,14,-11,6,5,23
CC(=O)Nc1cccc(NC(=O)COc2ccccc2C)c1,1,94*,-5,0,6,-13,-5,0
